# Experimental data from PubChem BioAssay.
# Activity calls are given as the source filed them.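 Rule for the calls, unless noted: active = viability at or under a set limit in both replicates, limit being median viability minus 3 SD (cut at about 48% in these data, passing the limit was not always enough); inconclusive = at or under the limit in just one replicate; inactive = at or above the limit in both replicates.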
# Tests used:
# [1] = reduced viability of SK-BR-3 breast cancer cells – cell-based, 24 h, human, pilot screen (AID 572;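 active = viability at or below 10% of carrier control in both of two separate runs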;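 note: compound exposure lasted between 18 and 24 h rather than exactly 24 h; 100% = carrier-treated control wells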); settings: SK-BR-3 viability, CellTiter-Glo luminescence, at 10 µM, stronger effect = lower value
# [2] = HUVEC growth inhibition – cell-based, human, primary screen (AID 575;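 active = viability at or below 30% in both replicate assays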;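 note: 100% = median of untreated cell wells with 0.1% DMSO on each plate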); settings: HUVEC proliferation, CellTiter-Glo luminescence, 72 h; at 10 µM; stronger effect = lower value
# In short: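 Test system – primary HUVEC, no more than 12 passages · Dosing – one dose, 10 µM final, 0.1% DMSO · Times – 72 h treatment at 37 °C · Measured by – ATP-based CellTiter-Glo luminescent read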
# [3] = H69AR cell proliferation blockers – human, duplicate replicates, primary screen (AID 580); settings: H69AR lung tumor cells viability, ATP luminescence, 72 h; at 10 µM; stronger effect = lower value;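 note: 100% = mean luminescence of untreated wells and 0% = no signal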
# [4] = MRP1 drug-resistance reversers in H69AR cells – cell-based, doxorubicin co-treatment, pilot screen (AID 601;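 active = viability loss from added drug above about 55%, and viability with drug at most 40%, in both replicates, limit read from the data, passing the limit was not always enough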); settings: CellTiter-Glo, 72 h, at 10 µM; for differential viability (reversal): stronger effect = higher value
# [5] = yeast transport mutant growth inhibition pilot in 384-well plates, post-Golgi transport modulator project (AID 636; in the data active = inhibition above about 31%); settings: absorbance 615 nm, about 18 h, stronger effect = higher value
# [6] = growth suppression of yeast trafficking mutant, preliminary HTS, modulators of trafficking downstream of Golgi apparatus project, 1536-format plate, OD 615 nm (AID 637; in the data active = inhibition above about 30%); settings: yeast transport mutant growth, absorbance 615 nm, 18 h; stronger effect = higher value
# [7] = H69AR cells + 2 uM doxorubicin, measured here: viability with 2 uM doxorubicin, stronger effect = lower value
# [8] = H69AR cells, compound alone cytotoxicity
SMILES,viability [1],viability [2],viability [3],differential viability (reversal) ([4]; H69AR cells + 2 uM doxorubicin),"viability [4, 7] [%]","viability [4, 8] [%]",inhibition [5],inhibition [6]
Cc1cc(C(F)(F)F)c2c(C)nn(CCc3nn[nH]n3)c2n1,105% (inactive),91.4% (inactive),96.1% (inactive),-1.98% (inactive),98.1,96.1,0.14% (inactive),12.2% (inactive)
N#Cc1c(-c2ccc3c(c2)OCO3)csc1N,96% (inactive),83.9% (inactive),95.2% (inactive),1.51% (inactive),93.7,95.2,3.29% (inactive),4.73% (inactive)
CC(=O)c1ccc(N2CCN(C(=O)c3cc(C)on3)CC2)cc1,100% (inactive),97.7% (inactive),111% (inactive),12.4% (inactive),98.9,111,-6.99% (inactive),-3.82% (inactive)
Nc1ccc(S(=O)(=O)c2ccc(N)cc2)cc1,95% (inactive),85.9% (inactive),106% (inactive),19.4% (inactive),87.1,106,-2.21% (inactive),5.17% (inactive)
CN(C)c1ccc(C2C3=C(CCCC3=O)OC3=C2C(=O)CCC3)cc1,90% (inactive),97% (inactive),92.5% (inactive),2.78% (inactive),89.7,92.5,-5.73% (inactive),-2.18% (inactive)
Cc1cc(C)nc(SC2=CS(=O)(=O)c3ccccc32)n1,102% (inactive),73.5% (inactive),14.8% (active),-7.5% (inactive),22.3,14.8,-1.2% (inactive),-1.27% (inactive)
O=C(c1ccc(Cl)cc1)N1CCCOC1,89% (inactive),113% (inactive),92% (inactive),7.33% (inactive),84.7,92,-8.11% (inactive),-1.27% (inactive)
O=C(NC1CCCCCC1)c1cc(S(=O)(=O)N2CCC3(CC2)OCCO3)ccc1F,106% (inactive),98.2% (inactive),88.3% (inactive),-4.04% (inactive),92.4,88.3,0.27% (inactive),3.27% (inactive)
CN1CC=C2C(C#N)=C(N)C(C#N)(C#N)C(c3cccc(Cl)c3Cl)C2C1 (configuration not stated),115% (inactive),69.7% (inactive),61.1% (inactive),1.02% (inactive),60.1,61.1,-4.67% (inactive),2.13% (inactive)
COc1cc(NC(=O)Nc2cccc(C(C)=O)c2)cc(OC)c1OC,109% (inactive),102% (inactive),92.4% (inactive),4.83% (inactive),87.6,92.4,-8.36% (inactive),-0.18% (inactive)
CCN1CCN(c2nc3c(c(=O)n(C)c(=O)n3C)n2Cc2cccc3ccccc23)CC1,87% (inactive),104% (inactive),87.7% (inactive),3.33% (inactive),84.4,87.7,-6.58% (inactive),0.91% (inactive)
CCN(C(=O)c1ccnc(C(C)(C)C)c1)c1ccccc1,88% (inactive),94.4% (inactive),79.2% (inactive),-4.02% (inactive),83.3,79.2,-6.85% (inactive),2% (inactive)
CCN(CC)CCCN1C(=O)C(O)=C(C(C)=O)C1c1cccc(OC)c1 (configuration not stated),97% (inactive),101% (inactive),93% (inactive),5.69% (inactive),87.3,93,-3.51% (inactive),-2.73% (inactive)
COc1ccc(Cn2c(N)c(C#N)c3nc4ccccc4nc32)cc1OC,95% (inactive),100% (inactive),99.5% (inactive),12.6% (inactive),86.9,99.5,-6.58% (inactive),0.48% (inactive)
Nc1ncnc2nc(Sc3ccc(Cl)cc3)[nH]c12,99% (inactive),96.1% (inactive),98.6% (inactive),7.52% (inactive),91.1,98.6,0.52% (inactive),4.59% (inactive)
Cn1c(=O)c2c(nc(N3CCN(c4ccccc4)CC3)n2CCCc2ccccc2)n(C)c1=O,68% (inactive),90.6% (inactive),84.1% (inactive),1.85% (inactive),82.2,84.1,-3.33% (inactive),7.09% (inactive)
Cc1ccc2[nH]c(=O)c(-c3noc(-c4ccncc4)n3)cc2c1,104% (inactive),113% (inactive),98.7% (inactive),4.67% (inactive),94,98.7,-8.11% (inactive),6.18% (inactive)
Cc1nc2ccccc2c(=O)n1NC(=O)Nc1ccccc1,111% (inactive),95.1% (inactive),107% (inactive),10.6% (inactive),96,107,-1.2% (inactive),-1.82% (inactive)
CCn1cc(C(=O)NC2CCc3ccccc32)c(=O)c2ccc(C)nc21 (configuration not stated),77% (inactive),84.3% (inactive),81.6% (inactive),-10.2% (inactive),91.7,81.6,-0.13% (inactive),5.41% (inactive)
O=C(Nc1ccccc1-c1ccccc1)NC1CCN(C(=O)N2CCOCC2)CC1,108% (inactive),95.9% (inactive),103% (inactive),3.68% (inactive),99.5,103,-3.29% (inactive),4.03% (inactive)
CC(=O)c1c(C)nn(C(C)CC(=O)O)c1C (configuration not stated),113% (inactive),97.8% (inactive),97.5% (inactive),8.11% (inactive),89.3,97.5,-1.95% (inactive),-4.75% (inactive)
Cc1nc2ccc(S(=O)(=O)NCC(=O)N3CCc4ccccc4C3)cc2s1,87% (inactive),106% (inactive),93.5% (inactive),6.91% (inactive),86.6,93.5,2.47% (inactive),3.11% (inactive)
CCOC(=O)c1[nH]c2ccc(C)cc2c1NC(=O)CN1CCCCC1,107% (inactive),106% (inactive),87.8% (inactive),0.72% (inactive),87.1,87.8,-5.73% (inactive),-3.09% (inactive)
Cc1ccc(-c2ccc(=O)n(CC(=O)NCCCN3CCCCC3C)n2)cc1 (configuration not stated),97% (inactive),99% (inactive),91.9% (inactive),-3.54% (inactive),95.4,91.9,-0.39% (inactive),-6.56% (inactive)
